Experimental data as given in PubChem BioAssay.
Active and inactive are the calls of the source.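 Rule for the calls, unless noted: active = fluorescence slope higher than the sample average by over 3 SD (cut at about -0.22 in these data, passing the limit was not always enough); inactive = the rest.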

Experiments:
[1] = inhibitors of TNFa-induced NFkB p65 translocation, primary screen, imaging, HUVEC, MLSMR starter and 10KST1 sets (AID 438;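 active = inhibition above 20% together with a positive visual image hit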;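 note: compound added about 3h40 before a 20 min TNFalpha stimulation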;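 for inhibition: signal is the nuclear over cytoplasmic p65 intensity ratio per well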); conditions: HUVEC TNFa-induced p65 nuclear translocation; cell count: measured here: nuclei count (cytotoxicity indicator), at 2.08 µM; inhibition: at 2 µM, stronger effect = higher value, 0% TNFa-plus-vehicle, 100% no-TNFa wells
[2] = endothelial E-selectin expression blockers – imaging, HUVEC, immunofluorescence, MLSMR starter and 10KST1 sets, primary screen (AID 487;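 active = visually confirmed hit in the image check and inhibition above 20%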;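 for inhibition: signal is fraction of cell area covered by stained E-selectin grains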;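 for nuclei count: 100% = median nuclei count of all wells on the same plate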); conditions: HUVEC TNFalpha-induced E-selectin immunofluorescence imaging, at 2 µM; inhibition: stronger effect = higher value; nuclei count: measured here: cell number, toxicity
[3] = Primary imaging screen for DUSP6 inhibitors that restore phospho-Erk in transfected HeLa cells, chemical complementation (AID 609;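 active = compounds giving at least 50% inhibition in the cell-based MKP-3 phosphatase rescue imaging test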;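 for inhibition: phospho-Erk level distribution per well compared with pooled transfected vehicle control wells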); conditions: HeLa MKP-3 transfected, phospho-Erk imaging KS statistic, at 10 µM, cells stimulated with TPA for 15 min
[4] = molecular target: Dual specificity protein phosphatase 6 (Homo sapiens) (UniProt Q16828); assay: as above; conditions: HeLa MKP-3 transfected, phospho-Erk imaging KS statistic; at 10 µM; stronger effect = higher value; cells stimulated with TPA for 15 min
Dual specificity protein phosphatase 6 (Homo sapiens), sequence (Q16828 whole entry, looked up): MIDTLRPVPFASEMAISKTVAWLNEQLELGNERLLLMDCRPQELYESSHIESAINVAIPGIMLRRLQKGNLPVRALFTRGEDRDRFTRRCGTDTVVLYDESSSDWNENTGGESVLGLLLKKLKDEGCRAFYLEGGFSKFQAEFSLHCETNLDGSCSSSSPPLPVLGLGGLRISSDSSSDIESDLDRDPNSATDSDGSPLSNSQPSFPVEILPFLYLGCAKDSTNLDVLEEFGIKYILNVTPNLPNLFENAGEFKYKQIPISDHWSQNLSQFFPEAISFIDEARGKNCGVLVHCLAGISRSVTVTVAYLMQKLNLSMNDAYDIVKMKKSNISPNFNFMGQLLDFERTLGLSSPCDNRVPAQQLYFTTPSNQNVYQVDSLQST

[5] = molecular target: Voltage-gated potassium channel subunit beta-2 (Rattus norvegicus) (UniProt P62483); assay: inhibitors of rat Kvbeta2 reductase activity – biochemical, NADPH fluorescence, primary screen (AID 622); conditions: recombinant KvBeta, 4-cyanobenzaldehyde reduction, at 10 µM, stronger effect = higher value;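 note: slope of raw intensity against log time taken from 70 to 1610 s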
Voltage-gated potassium channel subunit beta-2 (Rattus norvegicus), sequence (P62483 whole entry, looked up): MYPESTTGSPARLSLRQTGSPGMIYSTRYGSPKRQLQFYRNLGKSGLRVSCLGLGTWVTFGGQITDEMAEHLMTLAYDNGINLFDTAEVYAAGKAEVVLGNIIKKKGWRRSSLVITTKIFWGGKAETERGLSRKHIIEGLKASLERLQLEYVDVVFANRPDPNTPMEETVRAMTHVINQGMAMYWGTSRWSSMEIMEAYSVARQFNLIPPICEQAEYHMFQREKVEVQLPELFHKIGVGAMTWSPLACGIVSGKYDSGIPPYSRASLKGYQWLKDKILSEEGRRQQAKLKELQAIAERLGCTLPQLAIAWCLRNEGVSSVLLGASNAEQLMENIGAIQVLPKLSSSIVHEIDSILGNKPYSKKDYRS

[6] = molecular target: Voltage-gated potassium channel subunit beta-2 (Rattus norvegicus) (UniProt P62483); assay: enhancers of rat Kvbeta2 NADPH turnover – biochemical, NADPH fluorescence, primary screen (AID 623;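 active = NADPH fluorescence slope more negative than the mean of all samples by about 3 SD, 99.7% confidence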;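 note: fluorescence intensity change per second fitted from 20 to 320 s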); conditions: Recombinant KvBeta, NADPH fluorescence decrease slope, 10 min; at 10 µM; stronger effect = lower value
[7] = molecular target: Alpha-2C adrenergic receptor (Homo sapiens) (UniProt P18825); assay: compounds altering alpha2C-coupled GIRK flux – cell-based, HEK293 alpha2C/GIRK1/2, thallium flux, primary screen (AID 624;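 active = fluorescence slope after compound addition differing from the mean of all screened samples at 99.7% confidence, in either direction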;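 note: slope of fluorescence ratio to pre-addition baseline per second over 15 to 24 s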); conditions: thallium flux BTC fluorescence, at 10 µM, actives lie on both sides
Alpha-2C adrenergic receptor (Homo sapiens), sequence (P18825 whole entry, looked up): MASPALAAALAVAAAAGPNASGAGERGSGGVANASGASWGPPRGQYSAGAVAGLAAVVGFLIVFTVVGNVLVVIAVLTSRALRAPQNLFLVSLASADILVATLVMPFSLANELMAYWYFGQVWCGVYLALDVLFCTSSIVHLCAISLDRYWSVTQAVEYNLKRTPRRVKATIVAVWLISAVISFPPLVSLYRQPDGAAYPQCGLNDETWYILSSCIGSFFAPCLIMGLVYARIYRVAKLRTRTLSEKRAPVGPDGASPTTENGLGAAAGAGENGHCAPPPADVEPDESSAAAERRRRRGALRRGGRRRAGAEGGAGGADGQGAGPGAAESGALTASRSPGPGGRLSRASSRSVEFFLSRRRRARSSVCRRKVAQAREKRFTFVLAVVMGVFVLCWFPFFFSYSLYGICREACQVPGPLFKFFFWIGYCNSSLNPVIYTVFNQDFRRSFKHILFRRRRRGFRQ

[8] = inhibitors of larval lipid processing in zebrafish, primary screen, whole organism, PED6 fluorescence, gall bladder and intestine (AID 686;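 active = a full or partial loss of lipid-probe fluorescence in the fish gall bladder, intestine or both, judged by eye; inactive = no fluorescence loss, or compound toxic to the fish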;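 note: larvae 5 to 7 days old with five fish per well; signal comes from phospholipase A2 cleavage of quenched PED6 carried via bile; overnight exposure to compound and PED6 before scoring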); conditions: Zebrafish larvae PED6 lipid processing, fluorescence scoring; screened at 20 µM (by protocol)
Summary of the method: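 System: live zebrafish larvae aged 5-7 days, whole organism; measure: graded gall bladder and intestinal fluorescence inhibition per well; incubation: overnight exposure; reagent: ingested quenched lipid PED6 at 100 nM; signal: By-eye fluorescence microscopy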

[9] = loss of swimming-algae plug formation – whole organism, Chlamydomonas reinhardtii, WT vs cilia-less mutant, absorbance, 96-well, primary screen (AID 463189;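 active = inhibition at or above 50% relative to wild type and mutant plate controls; inactive = inhibition below 50%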;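 note: 0% = wild type cc124 cells in DMSO and 100% = ciliumless bld1 mutant cells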); conditions: Chlamydomonas reinhardtii gravitaxis, OD600 absorbance, 2 days; at 10 µM; stronger effect = higher value
[10] = measured here: cell density z-score
[11] = measured here: nuclear c-Myc green intensity z-score
[12] = measured here: nuclear pErk red intensity z-score, stronger effect = higher value

Compound	cell count [1]	inhibition [1]	inhibition [2]	nuclei count [2] [%]	z-score [3, 10]	z-score [3, 11]	z-score [3, 12]	inhibition [4]	fluorescence slope [5]	NADPH fluorescence slope [6]	slope [7]	outcome [8]	inhibition [9]
COc1cccc(-c2nnc3sc(-c4ccc(Cl)cc4)nn23)c1	588	3.2% (inactive)	19.9% (inactive)	102	0.426	-0.269	0.00297	-4.27% (inactive)	-0.385 (inactive)	-1.5e-05 (inactive)	0.00661 (inactive)	inactive	5.02% (inactive)
CCOc1ccc(/C(O)=C2/C(=O)C(=O)N(CCN(C)C)C2c2ccccc2)cc1Cl (stereo unspecified)	539	-10.3% (inactive)	-64% (inactive)	156	2.52	0.178	-1.22	2.92% (inactive)	-0.502 (inactive)	-5.4e-05 (inactive)	0.00531 (inactive)	inactive	2.01% (inactive)
Nc1nonc1OCCc1ccccc1	540	-5.8% (inactive)	-31.5% (inactive)	160	0.698	1.41	0.0192	-6.06% (inactive)	-0.439 (inactive)	-4.6e-05 (inactive)	0.00604 (inactive)	inactive	-3.19% (inactive)
CC1(C)CC(=O)C2=C(C1)N(Cc1ccco1)C(=O)C2(O)C(F)(F)F (stereo unspecified)	502	-2.4% (inactive)	-124% (inactive)	132	-0.0541	-0.87	-0.763	-12.3% (inactive)	-0.467 (inactive)	-6.1e-05 (inactive)	0.00641 (inactive)	inactive	20.3% (inactive)
CCCc1[nH]n(-c2nc3ccccc3s2)c(=O)c1C=NCCN1CCOCC1	538	1.3% (inactive)	-110% (inactive)	123	-0.895	0.406	-1.01	7.93% (inactive)	-0.474 (inactive)	-4e-05 (inactive)	0.00553 (inactive)	inactive	19.8% (inactive)
CCOCCSc1nc2c(c(=O)[nH]c(=O)n2C)n1CCCc1ccccc1	487	-2.4% (inactive)	-80.2% (inactive)	133	0.294	-0.866	-0.255	-3.5% (inactive)	-0.515 (inactive)	-6.3e-05 (inactive)	0.00557 (inactive)	inactive	-2.75% (inactive)
COc1ccccc1C1/C(=C(/O)c2ccc(C)cc2)C(=O)C(=O)N1Cc1ccco1 (stereo unspecified)	550	9.2% (inactive)	6.3% (inactive)	101	0.623	0.192	-1.11	-11.5% (inactive)	-0.552 (inactive)	-6.1e-05 (inactive)	0.00643 (inactive)	inactive	-13.2% (inactive)
O=c1[nH]cnc2cc(-c3ccccc3)sc12	526	-9.9% (inactive)	-20.4% (inactive)	168	0.45	-1.43	0.87	21% (inactive)	-0.351 (inactive)	-9.5e-06 (inactive)	0.00529 (inactive)	inactive	-1.84% (inactive)
CCC1(C)Cc2c(sc3c2c(=O)n(C)c2nnc(SCC(=O)c4ccc(Cl)cc4)n32)CO1 (stereo unspecified)	559	-2.6% (inactive)	-61.6% (inactive)	121	-1.48	3.25	-1.65	9.82% (inactive)	-0.37 (inactive)	2e-05 (inactive)	0.00685 (inactive)	inactive	-10.8% (inactive)
CC(C)OC(=O)CC1=NC(=O)CS1	693	-4% (inactive)	-27.6% (inactive)	175	-0.0687	-1.07	0.103	-0.624% (inactive)	-0.423 (inactive)	-4.2e-05 (inactive)	0.00582 (inactive)	inactive	-2.62% (inactive)
Cn1c(=O)cc(NCc2ccccc2)[nH]c1=O	451	-5.5% (inactive)	-114% (inactive)	164	1.39	-0.42	-0.956	-0.624% (inactive)	-0.333 (inactive)	5.7e-06 (inactive)	0.00621 (inactive)	inactive	-4.62% (inactive)
COc1cccc(N2CCN(C3CC(=O)N(c4cccc(Cl)c4)C3=O)CC2)c1 (stereo unspecified)	325	-2.2% (inactive)	-62.9% (inactive)	80.7	-0.898	1.47	-0.427	3.42% (inactive)	-0.43 (inactive)	-0.00011 (inactive)	0.00471 (inactive)	inactive	-11.3% (inactive)
CCc1ccc2c(c1)C(C)=CC(C)(C)N2	622	-14.1% (inactive)	-3.3% (inactive)	176	-1.35	-0.276	0.835	-13.3% (inactive)	-0.431 (inactive)	-6.9e-05 (inactive)	0.00542 (inactive)	inactive	5.82% (inactive)
CCOC(=O)c1c(C)n(C)c2ccc(OC)c(NC(=O)c3cccs3)c12	361	-4.3% (inactive)	-0.3% (inactive)	151	-1.28	0.0285	0.397	-4.59% (inactive)	-0.424 (inactive)	-0.00012 (inactive)	0.00568 (inactive)	inactive	-6.67% (inactive)
COc1ccc(C2C(C#N)=C(SC)NC3=C2C(=O)CC(C)(C)C3)cc1 (stereo unspecified)	369	-8.9% (inactive)	-30.1% (inactive)	156	1.03	-0.788	1.1	-12.6% (inactive)	-0.411 (inactive)	-9.7e-05 (inactive)	0.00455 (inactive)	inactive	27.3% (inactive)
CCOC(=O)CSc1nc2sc3c(c2c(=O)[nH]1)CC(C)(C)OC3	583	-40.2% (inactive)	18.3% (inactive)	123	-1.86	1.97	-0.11	7.48% (inactive)	-0.519 (inactive)	-0.000112 (inactive)	0.0047 (inactive)	inactive	-8.53% (inactive)
COc1cccc(CNc2ccc(Br)cn2)c1O	544	-3.4% (inactive)	-2.4% (inactive)	167	-0.809	-0.901	-0.106	3.5% (inactive)	-0.316 (inactive)	1.4e-05 (inactive)	0.00431 (inactive)	inactive	6.48% (inactive)
CCOC(=O)c1sc(-n2[nH]c(C)cc2=O)nc1C	452	-2.2% (inactive)	-23% (inactive)	170	1.1	-0.753	0.507	-10.1% (inactive)	-0.398 (inactive)	-7e-05 (inactive)	0.00502 (inactive)	inactive	-4.12% (inactive)
[N-]=[N+]=CC(=O)c1ccnc(C(=O)C=[N+]=[N-])c1	544	-10.2% (inactive)	-164% (inactive)	136	1.23	-1.66	-0.478	21.8% (inactive)	-0.54 (inactive)	-6.3e-05 (inactive)	0.00557 (inactive)	inactive	3.22% (inactive)
COc1ccc(C2CC(=O)c3sc(N)nc3C2)cc1 (stereo unspecified)	424	-15.2% (inactive)	-328% (inactive)	147	0.261	-0.0796	-0.89	26.6% (inactive)	-0.408 (inactive)	-1.9e-05 (inactive)	0.00734 (inactive)	inactive	0.76% (inactive)
CC1CN(c2oc(-c3ccccc3Cl)nc2C#N)CC(C)O1 (stereo unspecified)	355	-5.2% (inactive)	-154% (inactive)	83.5	-0.0257	-0.411	-1.37	-0.159% (inactive)	-0.433 (inactive)	-9.2e-06 (inactive)	0.00575 (inactive)	inactive	-9.38% (inactive)
S=c1nc(-c2ccccc2)[nH]n1-c1ccccc1	339	-3.4% (inactive)	-90.9% (inactive)	110	1.6	-1.83	-0.637	11.4% (inactive)	-0.454 (inactive)	3.3e-06 (inactive)	0.0253 (active)	inactive	-5.69% (inactive)
C/C(=N\O)c1ccc2[nH]ccc2c1	578	0.2% (inactive)	45.4% (inactive)	161	0.0779	0.348	-0.861	-7.01% (inactive)	-0.341 (inactive)	-3.6e-05 (inactive)	0.00435 (inactive)	inactive	-2.54% (inactive)
CC(C)(C)c1cccc(/C=N/O)c1O	519	-19.1% (inactive)	-214% (inactive)	140	2.16	-0.74	-1.64	7.93% (inactive)	-0.526 (inactive)	-2.2e-05 (inactive)	0.00592 (inactive)	inactive	9.58% (inactive)
CN1CCc2nc(SCC(=O)Nc3ccc(Cl)cc3)c(C#N)cc2C1	378	-14.3% (inactive)	-155% (inactive)	162	1.95	-0.641	-1.16	12.3% (inactive)	-0.422 (inactive)	-0.000135 (inactive)	0.0059 (inactive)	inactive	0.323% (inactive)
Cc1ccc(C2CC(C(F)(F)F)n3ncc(C(N)=O)c3N2)cc1 (stereo unspecified)	506	-1.3% (inactive)	4.8% (inactive)	124	-0.204	-0.144	1.07	-7.79% (inactive)	-0.5 (inactive)	-8.2e-05 (inactive)	0.00506 (inactive)	inactive	16.3% (inactive)
O=C1OC2CCC1(c1ccccc1)C2 (stereo unspecified)	573	-7% (inactive)	40.2% (inactive)	137	-1.09	0.357	0.719	-5.89% (inactive)	-0.524 (inactive)	-7.2e-05 (inactive)	0.00472 (inactive)	inactive	-4.76% (inactive)
